T cruzi inh = T. cruzi replication inhibition. T. cruzi beta-gal in NIH3T3, luminescence, 90 h. inhibition, % (concentration not given with the values). 1.4% of 300,000 active;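 active = mean inhibition across valid replicates above about 55%, limit read from the data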;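 also: signal also drops with host cell toxicity which is not excluded here; 0% = plate median of DMSO wells and 100% = zero luminescence signal; higher percent means less beta-gal luminescence so fewer parasites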
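assay system = mouse NIH/3T3 fibroblasts infected with β-gal-expressing T. cruzi Tulahuen C4 | input = 5,000 NIH/3T3 host cells per well | buffer or medium = DMEM plus 2% FBS | timing = 3 h host attachment, then at least 90 h co-culture | measured by = GalScreen luminescence, 60 min | evaluation = luminescence reflecting intracellular parasite burden, expressed as percent inhibition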
PfHsp90 yeast 2 = reduces growth (ATP signal) of yeast expressing P. falciparum Hsp90 | inhibition, % at 9.4 µM | S. cerevisiae expressing PfHsp90, BacTiter-Glo ATP, 48 h; yeast lacking PDR1 and PDR3 efflux regulators | AID 504621 | 0.32% of 310,000 active;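 active = every replicate shows inhibition above about 80%, whatever the replicate mean, limit read from the data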;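 also: 0% = DMSO neutral controls and 100% = 20 µM radicicol positive controls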
SKKanGAS inh = SKKanGAS growth inhibition | S. pyogenes SKKanGAS, kanamycin growth, BacTiter-Glo, 6 h | inhibition, % at 7.5 µM | AID 1662 | 1.3% of 300,000 active;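 active = mean replicate score, as percent of positive control median, at least 50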;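 also: strain carries kanamycin resistance gene driven by streptokinase promoter and grows in 40 µg/ml kanamycin; loss of luminescence reflects streptokinase promoter inhibition or plain growth inhibition; 0% = median of DMSO wells and 100% = positive control at its reference dose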
CSC inhib = cancer stem cell inhibition. cancer stem cell-like cells viability, luminescence. inhibition, % at 7.5 µM. 1.1% of 300,000 active; in the data active = inhibition above about 75%; tested in HMLE shEcad cells
Beta apoptosis = beta cell apoptosis inhibition; INS-1E cytokine-induced death, ATP luminescence, 48 h; percent of positive-control rescue, neutral wells zero; AID 435005; 0.8% of 300,000 active; protection from apoptosis, % (concentration not given with the values);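 active = Every replicate reaches about 75%, or at least half do and their mean reaches it too, limit read from the data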;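 also: 0% = cytokine-treated negative control wells and 100% = positive control rescue; higher means more ATP so stronger rescue from cytokine killing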
HIF act = HIF pathway transcriptional activation; U2OS HRE-luciferase reporter, luminescence; normalized: DMSO 0%, desferrioxamine 100%; activation, % at 7.5 µM (by protocol); 0.32% of 300,000 active; AID 1910;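 active = mean activation of at least 10% of the iron chelator positive control signal, with at least half of replicates also reaching 10%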
Starred values were filed as active, the others as inactive; · = not tested or not shown. An excerpt weighted towards active compounds, which were near 3.6% of everything screened.

SMILES	T cruzi inh	PfHsp90 yeast 2	SKKanGAS inh	CSC inhib	Beta apoptosis	HIF act
O=C(CSc1nc2ccccc2s1)N/N=C/c1cc([N+](=O)[O-])ccc1O	3.0	-31.8	90.6*	10.5	-2.4	1.8
Oc1cccc(NC(=S)N=Nc2c(O)[nH]c3ccc(Br)cc23)c1	17.4	17.6	89.3*	30.0	6.8	0.1
C/C(N)=C(/C#N)C(=O)CSc1nc2ccccc2c(=O)n1Cc1ccc(F)cc1	14.8	20.2	27.2	27.8	9.7	-0.3
c1ccc(N2CCN(c3nc(NCc4ccco4)c4ccccc4n3)CC2)cc1	55.1*	-9.3	-2.5	46.3	-1.6	0.0
CCc1c(C)nc2cc(-c3ccc(OC)c(OC)c3)nn2c1N1CCC(C)CC1	25.0	-13.9	57.0*	10.7	5.6	0.0
CCOc1ccc(/C=C2/Sc3ccc(C(=O)N4CCN(C(=O)c5ccco5)CC4)cc3N(C)C2=O)cc1OC	10.6	·	66.6*	24.6	7.8	-0.3
Cc1ccccc1C(=O)Nc1ccc(C(=O)NNC(=O)CCCOc2ccc(Cl)cc2Cl)cc1	11.3	·	-8.2	-4.2	-1.5	-0.7
COc1ccc(C(=O)C2CCCN(Cc3cnc(N4CCCC4)s3)C2)cc1OC (stereo not drawn)	67.0*	-2.9	5.3	0.1	-1.4	-0.7
COc1ccc2c(c1)c(CC(=O)Nc1cc(C)ccc1C)c(C)n2C(=O)c1ccc(Cl)cc1	59.7*	2.6	21.2	9.2	4.0	-0.1
CCN(C(=O)CN1CCN(S(=O)(=O)c2cc(Cl)ccc2Cl)CC1)c1c(N)n(Cc2ccccc2)c(=O)[nH]c1=O	13.7	11.6	-6.3	·	-6.1	-0.5
Cc1ccc2[nH]c(C)c(CCN(Cc3cccnc3)C(=S)NC(C)(C)C)c2c1	34.0	-13.9	-1.2	1.7	-0.3	-1.0
OCCN(CCO)c1ccc2ccccc2c1	-7.3	-6.4	0.7	-15.3	-11.9	-0.3
CC/C(=C(\c1ccc(O)cc1)c1ccc(OCCN(C)C)cc1)c1ccccc1	31.9	-13.8	4.3	52.2	13.8	0.1
CCCC(C)c1nnc(NC(=O)COc2ccc3c(c2)OCO3)s1 (stereo not drawn)	-3.8	6.0	-4.6	85.3*	1.4	-41.4
CC12CCC(C/C1=N\N=C1\NC(=O)/C(=C\c3ccc(Cl)cc3)S1)C2(C)C (stereo not drawn)	32.5	-4.1	106.0*	122.1*	5.8	0.0
CCCCN(CCCC)C1=Nc2ccccc2N/C1=C(/C#N)C(=O)OCC	37.9	-23.6	72.1*	-8.9	5.4	-0.5
Cc1sc(NC(=O)c2ccco2)c(C(c2cccnc2)N2CCC(C)CC2)c1C (stereo not drawn)	72.4*	91.6*	19.1	-3.9	-0.9	-0.7
Cc1ccc(-c2csc(NC(=S)NC(=O)/C=C/c3ccco3)n2)cc1	-44.8	-12.0	-1.0	71.2	5.1	1.1
CN(CC(=O)OCC(N)=O)S(=O)(=O)c1ccc(Cl)cc1	-9.9	-20.5	14.0	9.4	·	0.3
O=C(Cn1cncn1)c1ccc(Cl)cc1	-16.3	24.0	-1.2	-9.2	-10.3	0.2
CC1(C)CC(=O)C(CC2C(=O)CC(C)(C)CC2=O)C(=O)C1	3.7	-32.1	-2.2	0.6	-1.2	54.4*
C/C(=N\NC(=S)NC(C)C)c1ccccc1	-2.4	1.7	12.0	-4.6	5.3	-0.1
Cc1nnsc1-c1onc(C)c1C(=O)Nc1cc(Cl)cc(Cl)c1	23.2	9.5	27.5	25.0	76.8*	-0.5
O=[N+]([O-])c1ccc(N/N=C/c2cccc(O)c2O)c(S(=O)(=O)N2CCOCC2)c1	-5.3	7.5	5.3	72.0	12.9	·
Cc1ccc2c(c1)c1n[nH]c(=S)nc1n2CCc1ccccc1	68.6*	-1.3	0.4	-9.9	8.8	0.0
SMILES	T cruzi inh	PfHsp90 yeast 2	SKKanGAS inh	CSC inhib	Beta apoptosis	HIF act
COC(=O)C(COC(=O)c1c(F)cccc1F)NC(=O)c1c(F)cccc1F (stereo not drawn)	-17.2	10.2	0.4	1.3	-11.7	0.8
CN(C(=O)COC(=O)COc1ccc(Cl)cc1Cl)c1c(N)n(Cc2ccccc2)c(=O)[nH]c1=O	-1.3	-6.1	0.4	-8.5	-2.7	2.1
COc1ccccc1NC(=O)N(Cc1cccs1)Cc1cc2cc3c(cc2[nH]c1=O)OCO3	13.7	-3.7	12.5	-18.1	0.9	2.3
CN(CC1CCCO1)S(=O)(=O)c1ccc(C(=O)Nc2nccs2)cc1 (stereo not drawn)	-8.8	5.5	-6.9	22.0	-9.9	278.7*
O=C(Nc1ccc(Cl)c(Cl)c1)C1=Cc2ccccc2OC1	17.5	19.6	75.5*	50.4	-3.8	1.8
CCc1c(C)nc2cc(-c3cc(OC)cc(OC)c3)nn2c1N1CCCC1	26.1	-38.2	18.3	83.3*	9.7	·
CCn1nc(C(=O)OCC(=O)NC(C)C)c2ccccc2c1=O	-3.6	33.2	-3.1	9.2	·	37.8*
COc1ccc(CCNc2ncnc3sc(C)cc23)cc1OC	-42.4	2.6	1.6	2.9	106.6*	-0.1
